In general, Ki refers to the dissociation constant of the complex between target and ligand, obtained from inhibition or displacement. Low readings indicate tighter binding, high ones weaker binding. As a reminder, the EC50 is the concentration that produces a half-maximal response. High values mean lower potency in that assay, low ones higher potency in that assay. For orientation: IC50 means the point on the concentration scale where inhibition reaches its midpoint. Read a high IC50 as lower potency. As a reminder, the inhibition is the relative decrease from the control value, in per cent.

Active and inactive are the calls of the source.

One series concerns Mus musculus. The series can be described thus: Antiallodynic activity in CD-1 mouse model of capsaicin-induced mechanical allodynia assessed as increase in paw withdrawal threshold at 32 mg/kg, sc administered 30 mins before capsaicin addition and measured after 15 mins by von-Frey test. The format is functional, organism-based. The procedure, abridged:
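Female CD-1 mice given compound or HPMC vehicle sc 30 min before intraplantar capsaicin (1 µg in 20 µL, 1% DMSO). 15 min later, electronic von Frey punctate stimulus (0.5 g) at least 5 mm from injection site; paw withdrawal latency, three trials 30 s apart, 50 s cutoff. % antiallodynic effect = [(LTD−LTS)/(CT−LTS)]×100; 6-8 mice per group, ANOVA with Bonferroni.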

Series [1] can be described thus: Displacement of [3H] ifenprodil from GluN2B/GluN1a (unknown origin) expressed in mouse L(tk-) cell membranes incubated for 120 mins by scintillation counting method. Set-up: species or system Homo sapiens. In a few lines:
(§1)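 Membranes from mouse L(tk-) cells co-transfected with dexamethasone-inducible GluN1a/GluN2B (1:5), induced 24 h with 4 μM dexamethasone plus 4 μM ketamine.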
In general terms: Displacement assays read how much labelled ligand stays bound in the presence of the test substance.

Series [2] deals with Sigma non-opioid intracellular receptor 1 (Cavia porcellus, UniProt Q60492). The format is cell membranes.
Series [3] addresses T1, Sigma intracellular receptor 2 (Rattus norvegicus, UniProt Q5U3Y7).
T1 sequence (Q5U3Y7 whole entry): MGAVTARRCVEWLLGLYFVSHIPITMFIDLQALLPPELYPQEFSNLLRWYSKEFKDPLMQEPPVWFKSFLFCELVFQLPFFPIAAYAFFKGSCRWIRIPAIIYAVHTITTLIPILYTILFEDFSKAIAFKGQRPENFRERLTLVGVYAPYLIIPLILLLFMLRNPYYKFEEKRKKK
Briefly: Displacement of [3H]-di-o-tolylguanidine from sigma2 receptor in rat liver membranes incubated for 120 mins by scintillation counting method. In kind it is cell membranes.

Series [4] concerns the target T2, Mu-type opioid receptor (Homo sapiens, UniProt P35372). The series can be described thus: Displacement of [3H]DAMGO from human MOR expressed in CHO-K1 cells membranes after 60 mins by micro beta scintillation counting method. In kind it is cell membranes. In a few lines:
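Human MOR in CHO-K1 membranes (20 µg) with 1 nM [3H]DAMGO in 50 mM Tris-HCl, 5 mM MgCl2, pH 7.4, 27 °C for 60 min. Test compound at five concentrations; 10 µM naloxone defines nonspecific binding. Filtered, washed thrice with ice-cold 10 mM Tris-HCl, counted by liquid scintillation.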

For series [5], the target named is Delta-type opioid receptor (Homo sapiens, UniProt P41143). The series can be described thus: Inhibition of DOR (unknown origin).
Delta-type opioid receptor, sequence (P41143 whole entry): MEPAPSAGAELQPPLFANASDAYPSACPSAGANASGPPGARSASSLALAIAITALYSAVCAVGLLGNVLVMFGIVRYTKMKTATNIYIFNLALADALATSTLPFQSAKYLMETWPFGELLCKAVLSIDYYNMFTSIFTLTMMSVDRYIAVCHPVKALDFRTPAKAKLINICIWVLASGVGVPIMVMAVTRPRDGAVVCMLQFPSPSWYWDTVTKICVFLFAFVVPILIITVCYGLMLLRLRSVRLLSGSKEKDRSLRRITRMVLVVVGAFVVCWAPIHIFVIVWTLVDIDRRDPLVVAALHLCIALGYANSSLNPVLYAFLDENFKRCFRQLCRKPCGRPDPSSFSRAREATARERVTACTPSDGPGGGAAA
The target of series [6] is Kappa-type opioid receptor (Homo sapiens, UniProt P41145). The series can be described thus: Inhibition of KOR (unknown origin).
Kappa-type opioid receptor, sequence (P41145 whole entry): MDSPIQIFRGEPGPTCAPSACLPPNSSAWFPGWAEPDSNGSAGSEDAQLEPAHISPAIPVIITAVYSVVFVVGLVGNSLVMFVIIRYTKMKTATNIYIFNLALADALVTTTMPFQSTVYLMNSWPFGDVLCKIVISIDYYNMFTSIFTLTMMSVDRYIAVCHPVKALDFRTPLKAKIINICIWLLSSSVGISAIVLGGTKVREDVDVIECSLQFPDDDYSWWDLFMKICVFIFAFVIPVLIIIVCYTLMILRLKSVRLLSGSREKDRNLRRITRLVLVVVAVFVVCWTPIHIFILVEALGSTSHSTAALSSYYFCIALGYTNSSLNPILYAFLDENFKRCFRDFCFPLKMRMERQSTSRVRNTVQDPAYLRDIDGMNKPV
Series [7] deals with T2, Mu-type opioid receptor. Briefly: Agonist activity at MOR (unknown origin) by cAMP assay. In kind it is functional. For orientation: cAMP levels reflect the balance of adenylyl cyclase and phosphodiesterase activity.
Series [8] addresses Voltage-gated inwardly rectifying potassium channel KCNH2 (Homo sapiens, UniProt Q12809). Briefly: Inhibition of human ERG expressed in CHO cells at -80 mV holding potential by automated patch clamp electrophysiology assay. The format is cell-based.
In series [9] the target is Sodium-dependent serotonin transporter (Homo sapiens) (UniProt P31645). Briefly: Displacement of [3H]imipramine from human serotonin transporter at 1 uM after 30 mins by scintillation counting method relative to control. The procedure, abridged:
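Human SERT-enriched membranes (3.5 μg) incubated 30 min at 27 °C with 3 nM [3H]imipramine in Tris-HCl/120 mM NaCl/5 mM KCl pH 7.4, 0.1% DMSO; 200 μM imipramine for nonspecific binding. Compound at 1 μM; displacement after filtration.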

The target of series [10] is Sodium-dependent noradrenaline transporter (Homo sapiens) (UniProt P23975). Briefly: Displacement of [3H]nisoxetine from recombinant human norepinephrine transporter at 1 uM after 60 mins by scintillation counting method relative to control. In a few lines: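 Human NET-enriched membranes (1 μg), 5 nM [3H]nisoxetine in 50 mM Tris-HCl, 120 mM NaCl, 5 mM KCl, pH 7.4, 1% DMSO final; 60 min at 4 °C; 10 μM desipramine for nonspecific binding. Single 1 μM compound; filtration, displacement of radioligand.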
Sodium-dependent noradrenaline transporter (Homo sapiens), sequence (P23975 whole entry): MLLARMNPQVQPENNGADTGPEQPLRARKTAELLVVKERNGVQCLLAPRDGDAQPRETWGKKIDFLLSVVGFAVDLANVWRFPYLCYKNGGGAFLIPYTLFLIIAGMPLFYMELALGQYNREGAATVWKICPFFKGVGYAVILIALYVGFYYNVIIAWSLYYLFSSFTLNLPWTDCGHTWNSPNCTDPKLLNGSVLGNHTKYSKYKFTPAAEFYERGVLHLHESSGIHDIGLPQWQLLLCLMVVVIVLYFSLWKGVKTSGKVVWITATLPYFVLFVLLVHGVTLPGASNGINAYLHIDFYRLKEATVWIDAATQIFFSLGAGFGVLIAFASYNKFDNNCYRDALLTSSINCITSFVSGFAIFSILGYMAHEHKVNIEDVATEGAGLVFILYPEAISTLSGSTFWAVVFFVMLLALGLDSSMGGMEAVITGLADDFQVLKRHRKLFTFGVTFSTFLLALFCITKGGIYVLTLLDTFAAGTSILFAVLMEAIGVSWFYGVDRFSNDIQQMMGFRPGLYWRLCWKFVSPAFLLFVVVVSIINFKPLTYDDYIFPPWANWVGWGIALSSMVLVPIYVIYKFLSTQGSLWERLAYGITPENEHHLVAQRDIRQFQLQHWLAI

The target of series [11] is 5-hydroxytryptamine receptor 1A (Homo sapiens) (UniProt P08908). The series can be described thus: Displacement of [3H]8-OH-DPAT from human 5HT1A receptor at 1 uM incubated for 2 hrs scintillation counting method relative to control. In a few lines: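 Human 5-HT1A-enriched membranes (10 μg), 2 nM [3H]-8-OH-DPAT, 50 mM Tris-HCl/5 mM MgCl2 pH 7.4, 0.1% DMSO final, 2 h at 37 °C; 10 μM 5-HT for nonspecific binding. Compound at 1 μM; radioligand displacement read after GF/C filtration.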
5-hydroxytryptamine receptor 1A (Homo sapiens), sequence (P08908 whole entry): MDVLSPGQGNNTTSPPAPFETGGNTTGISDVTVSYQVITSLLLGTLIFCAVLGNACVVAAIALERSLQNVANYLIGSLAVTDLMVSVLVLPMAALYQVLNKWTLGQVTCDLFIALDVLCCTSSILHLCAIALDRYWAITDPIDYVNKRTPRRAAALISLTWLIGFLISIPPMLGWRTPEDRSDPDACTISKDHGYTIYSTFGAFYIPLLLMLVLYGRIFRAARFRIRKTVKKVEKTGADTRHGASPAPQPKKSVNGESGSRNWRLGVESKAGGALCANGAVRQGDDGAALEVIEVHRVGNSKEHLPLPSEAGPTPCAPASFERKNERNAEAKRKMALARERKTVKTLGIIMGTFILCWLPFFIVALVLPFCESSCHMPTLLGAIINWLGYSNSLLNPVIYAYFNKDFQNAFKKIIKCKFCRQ

The target in series [12] is 5-hydroxytryptamine receptor 2B (Homo sapiens) (UniProt P41595). The series can be described thus: Displacement of [3H]-LSD from recombinant human 5HT2B receptor at 1 uM after 30 mins by scintillation counting method relative to control. In a few lines: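 Human 5-HT2B-enriched membranes (5 µg), 1 nM [3H]LSD in 50 mM Tris-HCl, 4 mM CaCl2, 1% ascorbic acid, pH 7.4, 0.1% DMSO; 30 min, 37 °C; 50 µM 5-HT for nonspecific binding. Single 1 µM compound concentration; displacement after filtration.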
5-hydroxytryptamine receptor 2B (Homo sapiens), sequence (P41595 whole entry): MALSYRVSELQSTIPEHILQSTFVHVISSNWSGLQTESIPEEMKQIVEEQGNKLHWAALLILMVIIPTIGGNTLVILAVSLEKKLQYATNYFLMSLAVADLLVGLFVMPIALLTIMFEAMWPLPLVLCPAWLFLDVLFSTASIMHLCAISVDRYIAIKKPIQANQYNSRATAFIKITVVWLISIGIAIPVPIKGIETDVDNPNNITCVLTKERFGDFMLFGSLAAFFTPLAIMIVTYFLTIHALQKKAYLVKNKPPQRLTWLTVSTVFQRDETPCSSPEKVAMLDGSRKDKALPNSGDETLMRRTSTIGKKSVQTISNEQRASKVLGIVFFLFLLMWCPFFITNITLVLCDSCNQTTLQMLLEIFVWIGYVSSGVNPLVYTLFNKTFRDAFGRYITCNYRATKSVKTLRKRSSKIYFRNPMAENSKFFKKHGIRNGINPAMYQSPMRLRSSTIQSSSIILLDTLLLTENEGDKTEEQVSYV

For series [13], the target named is Alpha-1A adrenergic receptor (Homo sapiens) (UniProt P35348). Briefly: Displacement of [3H]prazosin from human adrenergic alpha1A receptor at 1 uM after 90 mins by scintillation counting method relative to control. The procedure, abridged:
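α1A adrenoceptor-enriched human membranes (10 µg), 0.2 nM [3H]prazosin in 50 mM HEPES, 5 mM MgCl2, 1 mM CaCl2, 0.2% BSA, pH 7.4; 90 min at 25 °C; 1 µM prazosin for nonspecific binding. Compound tested at 1 µM; bound ligand collected by filtration.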

Series [14] deals with Histamine H1 receptor (Homo sapiens) (UniProt P35367). Briefly: Displacement of [3H]pyrilamine from human recombinant histamine H1 receptor at 1 uM after 90 mins by scintillation counting method relative to control. The procedure, abridged: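 Human H1 receptor-enriched membranes (25 μg) with 2.4 nM [3H]pyrilamine in Na+/K+ phosphate buffer pH 7.4, 0.1% DMSO, 90 min, 25 °C; 10 μM triprolidine for nonspecific binding. Single 1 μM test concentration; filtration-based readout of displacement.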

A short description of series [15]: Drug metabolism in human liver microsomes at 1 uM incubated for 1 hr in presence of NADPH by UPLC-MS analysis. In kind it is ADME, Microsome. The settings on record: read-out: Drug metabolism. The procedure, abridged: (§2)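 Liver microsomes, compound 1 µM, 37 °C for 1 h in 50 mM Na/K phosphate pH 7.4, 3 mM MgCl2, NADPH-regenerating system, CYP 0.3 nmol/mL. Aliquots at 0, 10, 20, 40, 60 min quenched with cold acetonitrile, supernatants by UPLC-MS/MS; % parent remaining at end reported. Terfenadine as positive control.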
(In general: Liver microsomes are a subcellular fraction often used to study metabolism.)

Series [16] in a line: Drug metabolism in mouse liver microsomes at 1 uM incubated for 1 hr in presence of NADPH by UPLC-MS analysis. In kind it is ADME, Microsome. To be noted: read-out: Drug metabolism. In a few lines: as §2
The nature of series [17]: Drug metabolism in rat liver microsomes at 1 uM incubated for 1 hr in presence of NADPH by UPLC-MS analysis. To be noted: read-out: Drug metabolism. The format is ADME, Microsome. The procedure, abridged: as §2
The target in the next series is CYP2D6 (Homo sapiens, UniProt P10635). The series can be described thus: Inhibition of recombinant human CYP2D6 at 1 uM by fluorescence probe substrate-based flurometric analysis. The format is ADME.
CYP2D6, sequence (P10635 whole entry): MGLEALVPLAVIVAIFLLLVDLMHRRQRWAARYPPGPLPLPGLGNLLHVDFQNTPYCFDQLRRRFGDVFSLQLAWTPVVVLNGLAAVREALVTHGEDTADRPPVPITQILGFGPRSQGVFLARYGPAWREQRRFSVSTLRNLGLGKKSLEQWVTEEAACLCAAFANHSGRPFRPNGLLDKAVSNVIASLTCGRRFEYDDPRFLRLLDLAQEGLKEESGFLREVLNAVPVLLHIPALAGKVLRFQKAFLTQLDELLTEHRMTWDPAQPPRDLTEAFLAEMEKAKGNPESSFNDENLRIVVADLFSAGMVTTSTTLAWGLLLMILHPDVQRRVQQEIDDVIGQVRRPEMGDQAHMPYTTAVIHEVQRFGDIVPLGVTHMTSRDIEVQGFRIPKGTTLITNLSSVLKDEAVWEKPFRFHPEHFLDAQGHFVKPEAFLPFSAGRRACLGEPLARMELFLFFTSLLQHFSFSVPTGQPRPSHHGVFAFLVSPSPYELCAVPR
Series [18] relates to HepG2. The series can be described thus: Cytotoxicity against human HepG2 assessed as reduction in cell viability at 1 to 100 uM after 20 hrs by MTT assay. In kind it is cell-based. To be noted: hepg2, 20 h. The procedure, abridged: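 HepG2 cells, 3 x 10^4/well, grown 24 h in MEM/10% FBS, then exposed 20 h in serum-free medium to compound at 1, 10, 100 µM (from DMSO solutions). MTT 0.5 mg/mL for 4 h, formazan dissolved in DMSO, OD 550 nm. IC50 taken as lowest concentration giving ≥50% cytotoxicity versus untreated cells; duplicates in two assays (n = 4).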

The test system of series [19] is HepG2. The series can be described thus: Cytotoxicity against human HepG2 assessed as reduction in cell viability at 1 to 100 uM after 20 hrs by neutral red uptake assay. The format is cell-based. To be noted: hepg2, 20 h. The procedure, abridged:
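HepG2 seeded 3 x 10^4/well, 24 h, then 20 h serum-free exposure at 1, 10 or 100 µM. Neutral red 50 µg/mL for 3 h, washed, dye extracted with 50% ethanol/1% acetic acid, OD 550 nm. IC50 assigned as lowest concentration reaching ≥50% cytotoxicity against untreated cells; n = 4 (duplicate, two assays).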

The target in series [20] is Sodium-dependent dopamine transporter (Homo sapiens) (UniProt Q01959). The series can be described thus: Displacement of [3H]GBR12935 from human DAT at 1 uM after 120 mins by scintillation counting method relative to control. The procedure, abridged: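 DAT-enriched human membranes (5 µg), 2 nM [3H]GBR12935 in 50 mM Tris-HCl/100 mM NaCl pH 7.4, 0.1% DMSO, 120 min at 4 °C; 10 µM GBR12909 for nonspecific binding. Compound at 1 µM; displacement measured after filtration.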
Sodium-dependent dopamine transporter (Homo sapiens), sequence (Q01959 whole entry): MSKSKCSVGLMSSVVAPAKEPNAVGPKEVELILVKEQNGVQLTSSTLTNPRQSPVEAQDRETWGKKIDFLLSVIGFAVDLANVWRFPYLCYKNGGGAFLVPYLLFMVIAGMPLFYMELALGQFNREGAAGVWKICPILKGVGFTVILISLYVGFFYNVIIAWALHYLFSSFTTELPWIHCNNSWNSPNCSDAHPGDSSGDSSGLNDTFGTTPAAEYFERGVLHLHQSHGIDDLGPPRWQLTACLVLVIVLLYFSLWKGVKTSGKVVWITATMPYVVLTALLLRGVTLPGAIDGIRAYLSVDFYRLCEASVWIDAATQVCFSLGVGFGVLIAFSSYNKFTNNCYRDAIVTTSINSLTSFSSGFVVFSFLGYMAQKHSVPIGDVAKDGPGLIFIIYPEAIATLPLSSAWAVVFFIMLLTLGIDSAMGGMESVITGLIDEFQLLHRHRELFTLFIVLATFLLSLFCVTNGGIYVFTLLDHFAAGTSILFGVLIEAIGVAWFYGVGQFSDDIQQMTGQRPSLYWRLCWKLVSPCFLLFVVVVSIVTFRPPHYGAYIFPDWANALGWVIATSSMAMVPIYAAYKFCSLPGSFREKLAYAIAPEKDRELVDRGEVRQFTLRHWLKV

A short description of series [21]: Stability of compound in aqueous HCl solution at pH 2 after 24 hrs by HPLC analysis. The format is physicochemical. To be noted: buffer, pH 2, 24 h. In a few lines: (§3)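 Compound (25 μL of 10 mM DMSO stock) added to 1 mL aqueous buffered solution, pH 2 or pH 7.4, stirred 24 h at room temperature, analyzed by HPLC-MS; deemed stable if peak area remained 95–105%.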

Series [22] in a line: Stability of compound in phosphate buffer at pH 7.4 after 24 hrs by HPLC analysis. The settings on record: pH 7.4, 24 h. In kind it is physicochemical. In a few lines:
as §3

For series [23], the species on record is Sus scrofa. The settings on record: at 1 µM.
The species entered for another series is Homo sapiens. The series can be described thus: Displacement of [3H] ifenprodil from GluN2B/GluN1a (unknown origin) expressed in mouse L(tk-) cell membranes at 10^-10 to 10^-5 mol/L incubated for 120 mins by scintillation counting method relative to control. The procedure, abridged:
as §1

Series [24] deals with Sigma non-opioid intracellular receptor 1 (Cavia porcellus) (UniProt Q60492). The series can be described thus: Displacement of [3H]-(+)-pentazocine from sigma1 receptor in guinea pig brain cortex membranes at 10^-10 to 10^-5 mol/L incubated for 120 mins by scintillation counting method relative to control. The format is cell membranes.
For series [25], the target named is Sigma intracellular receptor 2 (Rattus norvegicus) (UniProt Q5U3Y7). Briefly: Displacement of [3H]-di-o-tolylguanidine from sigma2 receptor in rat liver membranes at 10^-10 to 10^-5 mol/L incubated for 120 mins by scintillation counting method relative to control. In kind it is cell membranes.
The species named for series [26] is Sus scrofa. The series can be described thus: Displacement of [3H]-(+)-MK-801 from NMDA PCP binding site in pig brain cortex membrane at 10 uM incubated for 180 mins by scintillation counting method relative to control. The format is cell membranes.

T2 sequence (P35372 whole entry): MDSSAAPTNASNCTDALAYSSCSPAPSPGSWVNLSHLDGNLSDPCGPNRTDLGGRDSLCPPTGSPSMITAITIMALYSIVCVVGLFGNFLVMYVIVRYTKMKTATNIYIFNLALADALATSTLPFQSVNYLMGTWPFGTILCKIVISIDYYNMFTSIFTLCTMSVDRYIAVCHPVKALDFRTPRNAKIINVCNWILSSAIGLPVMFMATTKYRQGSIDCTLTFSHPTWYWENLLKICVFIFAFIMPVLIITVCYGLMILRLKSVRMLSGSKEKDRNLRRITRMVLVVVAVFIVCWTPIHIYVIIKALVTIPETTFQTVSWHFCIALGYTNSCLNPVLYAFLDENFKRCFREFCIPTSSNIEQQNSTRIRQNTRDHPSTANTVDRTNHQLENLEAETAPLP
Sodium-dependent serotonin transporter (Homo sapiens), sequence (P31645 whole entry, looked up): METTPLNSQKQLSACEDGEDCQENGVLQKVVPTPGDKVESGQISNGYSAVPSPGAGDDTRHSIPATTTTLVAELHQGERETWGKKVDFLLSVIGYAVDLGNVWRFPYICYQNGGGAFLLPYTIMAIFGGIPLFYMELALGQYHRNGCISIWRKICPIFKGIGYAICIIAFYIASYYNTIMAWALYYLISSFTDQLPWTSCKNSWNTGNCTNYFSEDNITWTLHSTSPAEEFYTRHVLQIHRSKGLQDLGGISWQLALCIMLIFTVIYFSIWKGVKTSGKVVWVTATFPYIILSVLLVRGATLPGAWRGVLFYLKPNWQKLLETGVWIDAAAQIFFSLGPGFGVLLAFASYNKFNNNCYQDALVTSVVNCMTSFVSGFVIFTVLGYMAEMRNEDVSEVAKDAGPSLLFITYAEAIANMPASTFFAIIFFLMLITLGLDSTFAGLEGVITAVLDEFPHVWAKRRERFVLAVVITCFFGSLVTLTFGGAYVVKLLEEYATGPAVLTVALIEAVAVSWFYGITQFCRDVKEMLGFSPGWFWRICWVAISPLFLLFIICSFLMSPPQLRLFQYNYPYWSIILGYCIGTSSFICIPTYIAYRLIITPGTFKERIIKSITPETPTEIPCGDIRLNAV
Alpha-1A adrenergic receptor (Homo sapiens), sequence (P35348 whole entry): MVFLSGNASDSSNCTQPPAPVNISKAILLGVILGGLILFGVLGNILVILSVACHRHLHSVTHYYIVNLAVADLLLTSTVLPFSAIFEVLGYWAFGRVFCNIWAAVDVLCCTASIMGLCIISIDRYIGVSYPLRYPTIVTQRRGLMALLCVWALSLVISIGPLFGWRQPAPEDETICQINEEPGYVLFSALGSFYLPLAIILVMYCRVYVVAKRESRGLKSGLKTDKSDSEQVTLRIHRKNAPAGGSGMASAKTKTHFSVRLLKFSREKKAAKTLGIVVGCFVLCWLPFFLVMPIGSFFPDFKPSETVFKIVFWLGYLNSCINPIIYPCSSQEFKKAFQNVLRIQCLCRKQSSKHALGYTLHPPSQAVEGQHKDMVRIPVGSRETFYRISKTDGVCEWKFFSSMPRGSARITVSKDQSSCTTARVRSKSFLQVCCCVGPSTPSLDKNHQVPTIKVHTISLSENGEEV

`CN1CCN(CCc2ccc(Cl)c(Cl)c2)CC1`: the outcome in the series with Mus musculus was Active.

For the compound `FC(CCN1CCc2ccccc2CC1)Cc1ccccc1` (stereo unspecified), the Ki in series [1] is 30 nM; in series [2] it was 8 nM; in series [3], 48 nM; on Mu-type opioid receptor [4], 406 nM; in [5] it was > 1000 nM; in series [6], > 1000 nM. Besides, on Mu-type opioid receptor [7], the EC50 was > 10000 nM. The same compound gave an IC50 in [8] of 1180 nM. For the same compound, the inhibition in [9] is < 50%; in series [10], < 50%; in [11], 72%; in series [12], < 50%; in [13], < 50%; in series [14], < 50%. Moreover, the inhibition in series [20] was < 50%; in the series filed under Sus scrofa [23] it was 0%. Further, the metabolised at 1 h, 1 µM in series [15], in [16] and in series [17] was 100% in each case. In addition, the inhibition at 1 µM on CYP2D6 is 85%. Besides, the Activity entry in the series with HepG2 [18] and with HepG2 [19] was “Toxic” throughout. Moreover, the Stability entry in series [21] and in series [22] was “Stable” throughout.

Consider `COc1ccc2c(c1)CCN1CC2OC1C(F)CCc1ccccc1` (stereo unspecified), for which the inhibition amounted to 8% in the series listed under Homo sapiens, 0% in [24], 0% in series [25] and 0% in the series listed under Sus scrofa [23].

The compound `COc1ccc2c(c1)CCN(CCCCc1ccccc1)CC2O` (stereo unspecified) showed a Ki in [1] of 706 nM. In addition, in the series listed under Sus scrofa [26], the inhibition stood at 22%.

(Values after ChEMBL document CHEMBL4393719, “Tetrahydro-3-benzazepines with fluorinated side chains as NMDA and σ1 receptor antagonists: Synthesis, receptor affinity, selectivity and antiallodynic activity” (Eur J Med Chem, 2019).)
